# Bioassay records (PubChem)
# Sampled rows, rich in hits. Any-hit rate of the full collection: about 1.2%.
# Calb biofilm kill – mixtures killing C. albicans biofilm. C. albicans biofilm persisters + clotrimazole, fluorescence viability; primary screen in compound mixtures of four per well. 120,000 compounds, 0.02% hits. inhibition, % at 7.6 µM;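 active means inhibition above 30.3% in the primary screen of four-compound pools, then above 30% when the compound was retested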;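 further: compounds exposed to preformed 24 h biofilms for 48 h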
#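 Test system: C. albicans CAF4-2 wild-type biofilms; buffer or medium: RPMI/MOPS medium, pH 7.0; schedule: 24 h biofilm formation, then 48 h compound exposure, 37 °C; detection: Alamar Blue fluorescence; measure: percent inhibition of biofilm viability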
# S1P3 antagonist – antagonists of human S1P3 receptor | 170,000 compounds, 0.27% hits | Q99500 | inhibition, % at 4.98 µM | CHO S1P3 NFAT-BLA reporter, FRET fluorescence, antagonist mode;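 active means inhibition above the plate cutoff, the mean inhibition of test wells on that plate plus 3 SD, cut at about 28% in these data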;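 further: cells challenged with S1P at its EC80 of 0.8 µM; blue over green emission ratio from cleaved BLA substrate after 4 h stimulation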
# S1P4 antagonist – antagonists of human S1P4 receptor; S1P4-expressing cells, antagonist mode, reporter read-out; inhibition, % at 4.98 µM; 220,000 compounds, 0.26% hits; AID 1510; in the data active means inhibition above about 29%
# Target sequence (O95977 whole entry, looked up): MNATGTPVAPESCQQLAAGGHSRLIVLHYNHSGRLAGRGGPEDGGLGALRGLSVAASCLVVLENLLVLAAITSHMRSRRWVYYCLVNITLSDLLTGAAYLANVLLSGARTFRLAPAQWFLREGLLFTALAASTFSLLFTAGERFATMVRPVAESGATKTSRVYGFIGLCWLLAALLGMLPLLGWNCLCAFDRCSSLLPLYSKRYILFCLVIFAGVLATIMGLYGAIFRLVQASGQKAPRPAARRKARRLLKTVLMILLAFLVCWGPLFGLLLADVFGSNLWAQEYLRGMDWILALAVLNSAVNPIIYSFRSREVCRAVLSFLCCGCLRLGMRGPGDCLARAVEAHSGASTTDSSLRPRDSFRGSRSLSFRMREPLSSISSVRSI
# Rad51 HR inh – Rad51 (human) homologous recombination inhibition. hRad51 DNA strand exchange, fluorescence dequenching. inhibition, % at 10 µM. AID 1385. 200,000 compounds, 0.085% hits. Q06609;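 active means inhibition above 40% at the single screening dose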
#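 Assay system: Human Rad51 nucleoprotein filaments preassembled on unlabelled ssDNA | Reagent: Donor/quencher-labelled 47-bp dsDNA substrate | Doses: One concentration, 10 µM final | Times: 37 °C 15-min filament assembly, 30-min compound preincubation, 15-min exchange | Technique: Fluorescein emission 520 nm, excitation 485 nm | Benchmarks: Plate control and blank wells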
# Efa HMGR inh – inhibitors of class II HMG-CoA reductase from Enterococcus faecalis. purified E. faecalis HMGR, NADPH absorbance 340 nm kinetic. inhibition, % at 10 µM. 190,000 compounds, 0.41% hits;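 active means inhibition above a set limit, the median over all tested compounds plus 3 SD, cut at about 9.5% in these data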;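 further: enzyme runs in reverse so mevalonate oxidation gives rising NADPH absorbance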
# S1P4 agonist – human S1P4 receptor agonism; O95977; S1P4-expressing cell line, agonist reporter assay; activation, % at 4.98 µM; 220,000 compounds, 0.35% hits; AID 1509; in the data active means activation above about 11%
# Hits are given with their value; n = inactive; x = no result shown.
SMILES,Calb biofilm kill,S1P3 antagonist,S1P4 antagonist,Rad51 HR inh,Efa HMGR inh,S1P4 agonist
Cc1cc(N2CCOCC2)nc(SCC(=O)OCc2ccccc2)n1,n,n,n,x,11.3,n
Cn1c(CN2CCCC2)c(C#N)c2ccccc21,n,n,n,n,15.3,n
N/N=C1\CCCc2c1[nH]c1ccc([N+](=O)[O-])cc21,n,n,n,n,x,n
COc1cc(OC)c(OC)cc1/C=C1/C(=O)N=C(N)N1C,n,n,n,n,n,n
CC(=O)NNc1ncnc2c1cnn2-c1ccc(C)cc1,n,n,n,n,n,n
Cc1ccc(C(c2nnnn2C(C)(C)C)N(Cc2ccco2)Cc2cccs2)cc1 (stereo not drawn),x,90,n,n,n,n
COc1ccc(N=C2S/C(=C\c3ccc(OCC(=O)O)cc3)C(=O)N2CCc2c[nH]c3ccccc23)cc1,n,n,n,n,10,n
O=C(Cc1ccc(Cl)cc1)NCCS(=O)c1ccc(Cl)cc1 (stereo not drawn),x,x,n,130.4,n,n
O=C1CC(C(=O)Nc2cccc(Cl)c2)n2ncnc2N1 (stereo not drawn),n,n,n,n,11.6,n
CCCCNC(=O)CS(=O)Cc1nc(-c2ccc(C)cc2)oc1C (stereo not drawn),x,n,n,n,n,n
CCc1ccc(NC(=O)c2cc(-c3ccco3)on2)cc1,x,59,n,n,n,n
COc1ccc(NC(=O)/C(Cl)=C(/Cl)S(=O)Cc2ccc(Cl)cc2)cn1 (stereo not drawn),n,44,52,n,n,n
O=S(=O)(c1ccc(F)cc1)c1snnc1-c1ccccc1,n,n,n,n,n,n
Cc1ccc(CS(=O)(=O)CCC(=O)NCCCN2CCCC2)cc1,x,82,n,n,n,n
CC(C)CCNC(=O)c1cc(-c2ccncc2)nc2ccc(S(=O)(=O)N3CCOCC3)cc12,n,n,n,x,n,n
COc1ccccc1-c1cc(C(F)(F)F)nc(S(=O)(=O)CCCC(=O)O)n1,x,x,n,n,11.8,n
COC1=C/C(=C/c2c(O)c(C#N)c3ccccn23)C=CC1=O,n,n,n,n,x,n
COc1ccc(NC(=O)c2cncc(Br)c2)c(S(=O)(=O)N2CCOCC2)c1,x,x,n,n,11,n
COC(=O)CSc1ncc(C#N)c(N)n1,x,n,n,n,63,n
COc1ccc(C(=O)CSc2nnc(C(CO)NC(=O)c3ccc(OC)cc3)n2C)cc1 (stereo not drawn),x,n,n,n,n,n
CN(c1cnn(-c2ccccc2)c(=O)c1Cl)n1cccc1,n,n,n,n,x,n
CN(C)c1ccc(-c2n[nH]c(=S)n2-c2ccccc2)cc1,n,n,n,n,n,n
N#CC(C#N)=C1C=CC=CN1/C(=C\c1ccco1)C(=O)c1ccc(-c2ccccc2)cc1,n,n,68.9,n,n,n
O=C(Nc1cccnc1)Nc1ccc(F)c(Cl)c1,x,n,n,n,n,n
C=CCc1cccc(CNc2nc3ccccc3n2CCC)c1O,x,77,n,n,n,n
SMILES,Calb biofilm kill,S1P3 antagonist,S1P4 antagonist,Rad51 HR inh,Efa HMGR inh,S1P4 agonist
O=C(c1cccn2c(=O)c3cc4ccccc4cc3nc12)N1CCN(c2ccccc2)CC1,x,x,n,x,n,n
COc1cccc(NS(=O)(=O)c2ccc(OC)c(OC)c2)c1,x,63.1,n,n,n,n
COC(=O)/C(=C\Nc1cccc(Cl)c1C)c1ncc(C(F)(F)F)cc1Cl,x,x,n,79,n,n
CCC1(C)CC(CCNS(=O)(=O)c2ccc(C)cc2)(c2ccc(C)cc2)CCO1 (stereo not drawn),x,x,n,n,n,n
COc1cccc(CNc2ccc(F)c(Cl)c2)c1O,x,n,n,n,n,n
Cc1ccc(Cl)c(OCC(=O)OCC(=O)NC2CCCc3ccccc32)c1 (stereo not drawn),n,n,n,n,13,n
Cn1c(=NC(=O)C(C)(C)C)sc2cccc(F)c21,n,n,n,x,x,n
Cc1ccc(C)c(N=Cc2ccc(-c3ccc([N+](=O)[O-])cc3)o2)c1,n,n,n,n,15.8,n
O=C(NC(=S)N(CC1CCC1)CC1CCCO1)c1cccc([N+](=O)[O-])c1 (stereo not drawn),n,n,n,n,13.7,n
CC(=O)CSc1nc2cc3c(cc2cc1C#N)OCCO3,n,n,n,n,10.5,n
CN1C(=O)c2cccc(NC(=O)CCc3ccccc3)c2C1=O,x,92,n,n,n,n
Cc1occc1-c1nnc(SCC(=O)N2CCCCC2)o1,n,n,n,n,13,n
COc1cc(CNCCSc2nnnn2C)cc(Br)c1OCc1ccc(F)cc1,x,x,n,n,n,n
CCn1c(N)c(C(=O)NCc2cccnc2)sc1=S,x,54.2,n,n,n,n
Oc1ccc2ccccc2c1Br,n,n,n,43,n,n
O=C(c1ccc2ccccc2n1)N1CCN(c2ccccc2O)CC1,x,x,n,87,n,n
CCc1c(C(=O)Nc2cc(C)ccc2OC)[nH]c(C)c1C(C)=O,x,58.0,n,n,n,n
c1ccc(C2CC(c3cccs3)=NN2c2ccccc2)cc1 (stereo not drawn),n,n,n,n,x,n
COCCCNC(=O)Nc1ccc2c(c1)N(C)C(=O)CS2,x,x,n,n,n,n
O=c1oc2c(CN3CCCCC3)c(O)ccc2cc1-c1nc2ccccc2[nH]1,x,n,x,x,x,x
CC(C)=CC(=O)NCCc1ccccc1,x,n,n,n,n,n
O=C1CC(C(=O)Nc2cc(Cl)ccc2Cl)n2ncnc2N1 (stereo not drawn),n,n,n,n,n,n
CCc1ccc(N2CC(C(=O)NCc3ccco3)CC2=O)cc1 (stereo not drawn),n,x,n,n,n,n
CCN(CC(=O)Nc1c(F)cccc1F)C(=O)CCc1c[nH]c2ccccc12,n,n,n,x,n,n
Cn1cc(NC(=O)c2cc(NC(=O)c3cc(NC=O)cn3C)cn2C)cc1C(=O)NCCC(=N)N,n,x,x,47.8,x,x
SMILES,Calb biofilm kill,S1P3 antagonist,S1P4 antagonist,Rad51 HR inh,Efa HMGR inh,S1P4 agonist
CC(=O)N1CC23C=CC(CC2CC12CCCCCC2)O3 (stereo not drawn),n,n,n,n,n,n
COc1ccc(CCN(C(=O)c2ccccc2)C2=CC3CCC(C2)N3C)cc1OC (stereo not drawn),x,85,n,n,n,n
O=C(Nc1ccc(N2CCN(C(=O)c3ccco3)CC2)cc1)c1cccc(F)c1,x,n,n,n,n,n
Cc1cc2nc(SCC(=O)O)nc(C)c2cc1C,x,n,n,n,n,n
O=C(NCc1ccco1)C(=S)N1CCCC1,n,n,n,n,n,n
CCOC(=O)/C(C#N)=C1\C=CN(C)C(C)=N1,n,x,n,n,n,n
O=C(NNC(=O)C1CCN(S(=O)(=O)c2ccc(Cl)cc2)CC1)c1ccncc1,n,n,n,n,13,n
CC[n+]1ccc(/C=C/c2ccc(N(C)C)cc2)c2ccccc21,35.0,n,n,n,n,n
